{"data": "Measured values gathered from unrelated publications", "target": "Mitogen-activated protein kinase 13 (MAPK13, Homo sapiens, UniProt O15264)", "Residues used in one study (O15264 1-365)": "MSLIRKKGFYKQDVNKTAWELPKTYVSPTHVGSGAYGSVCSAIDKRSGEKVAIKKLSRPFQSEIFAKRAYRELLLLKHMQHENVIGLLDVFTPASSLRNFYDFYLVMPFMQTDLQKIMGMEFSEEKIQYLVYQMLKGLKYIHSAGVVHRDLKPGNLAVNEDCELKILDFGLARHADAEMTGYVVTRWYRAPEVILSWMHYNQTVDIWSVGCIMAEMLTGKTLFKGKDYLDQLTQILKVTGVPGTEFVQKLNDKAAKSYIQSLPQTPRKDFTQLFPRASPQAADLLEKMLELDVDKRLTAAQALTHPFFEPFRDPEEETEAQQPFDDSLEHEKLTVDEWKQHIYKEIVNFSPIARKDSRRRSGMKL", "note": "Protocols differ between the studies behind these lines."}
{"SMILES": "CN(C)C1CCN(CC#Cc2nn(C3CCCC3)c3nc(NCc4ccccc4)ncc23)C1 (stereo not drawn)", "test": "enzyme activity, inhibitor, FRET", "setting": "1 µM", "endpoint": "inhibition", "result": "0%"}
{"SMILES": "CCN(CC)CCNC(=O)c1c(C)[nH]c(/C=C2\\C(=O)Nc3ccc(F)cc32)c1C", "test": "enzyme activity, inhibitor", "setting": "10 µM", "endpoint": "inhibition", "result": "-5%"}
{"SMILES": "Cn1c2c(c3ccc(Cl)c(Cl)c31)C(C#N)C1(CCCC1)NC2=O (stereo not drawn)", "test": "thermal stability, DSF", "setting": "10 µM", "endpoint": "ΔTm", "result": "-0.1 °C"}
{"SMILES": "CNC(=O)c1cc2c(Oc3ccc(NC(=O)C4(C(=O)Nc5ccc(F)cc5)CC4)cc3)ccnc2cc1OC", "test": "enzyme activity, inhibitor, radiometric", "setting": "1 µM", "endpoint": "inhibition", "result": "83%"}
{"SMILES": "Cc1cnc(NC2CCOCC2)nc1-n1cnc(C(=O)NC(CN)c2cc(F)cc(Cl)c2)c1 (stereo not drawn)", "test": "enzyme activity, inhibitor, radiometric", "setting": "1 µM", "endpoint": "remaining activity", "result": "28%"}
{"SMILES": "Cn1c2c(c3ccc(Cl)c(Cl)c31)C(C#N)C1(CCNCC1)NC2=O (racemic)", "test": "thermal stability, DSF", "setting": "10 µM", "endpoint": "ΔTm", "result": "0.5 °C"}
{"SMILES": "Cc1ccc(NC(=O)c2ccc(C)c(C(F)(F)F)c2)cc1C#Cc1nn(C2CCC(O)CC2)c2ncnc(N)c12 (stereo not drawn)", "test": "cell-free assay", "setting": "10 µM", "endpoint": "remaining signal", "result": "80%"}
{"SMILES": "CNC(=O)c1cc(Oc2ccc(NC(=O)Nc3ccc(Cl)c(C(F)(F)F)c3)cc2)ccn1", "test": "enzyme activity, inhibitor", "setting": "0.3 µM", "endpoint": "inhibition", "result": "-6%"}
{"SMILES": "Cn1c2c(Cl)c(Cl)ccc2c2cc[nH]c(=O)c21", "test": "thermal stability, DSF", "setting": "10 µM", "endpoint": "ΔTm", "result": "-0.4 °C"}
{"SMILES": "Cn1c(=O)n(-c2ccc(C(C)(C)C#N)cc2)c2c3cc(-c4cnc5ccccc5c4)ccc3ncc21", "test": "enzyme activity, inhibitor", "setting": "10 µM", "endpoint": "remaining activity", "result": "100%"}
{"SMILES": "O=C(NCc1ncc(C(F)(F)F)cc1Cl)c1ccc2c(c1)C1(CCS(=O)(=O)CC1)[C@H](C1CC1)N2S(=O)(=O)c1ccc(F)cc1", "test": "cell-free assay, competition with immobilised ligand", "setting": "1 µM", "endpoint": "remaining binding", "result": "99%"}
{"SMILES": "Cc1ccc(Nc2nccc(N(C)c3ccc4c(C)n(C)nc4c3)n2)cc1S(N)(=O)=O", "test": "enzyme activity, inhibitor", "setting": "0.3 µM", "endpoint": "inhibition", "result": "-11%"}
{"SMILES": "COc1cc2ncnc(Nc3ccc(Oc4ccccc4)cc3C)c2cc1OC", "test": "enzyme activity, inhibitor", "setting": "1 µM", "endpoint": "inhibition", "result": "1%"}
{"SMILES": "Cn1c2c(c3ccc(Cl)c(Cl)c31)C(C#N)C(C)(C)NC2=O (stereo not drawn)", "test": "thermal stability, DSF", "setting": "10 µM", "endpoint": "ΔTm", "result": "1.4 °C"}
{"SMILES": "N#Cc1ccc(Nc2ccc3[nH]c(=O)[nH]c3c2)c(Cl)c1", "test": "cell-free assay, competition with immobilised ligand", "setting": "1 µM", "endpoint": "remaining binding", "result": "100%"}
{"SMILES": "N#CCCc1ccc2c(c1)-c1[nH]c3ccc([N+](=O)[O-])cc3c1CC(=O)N2", "test": "cell-free assay", "setting": "0.5 µM", "endpoint": "remaining signal", "result": "98.2%"}
{"SMILES": "O=C(Nc1cnn(-c2csc(C(=O)NC3COC3)c2)c1)Nc1c(F)cccc1Cl", "test": "enzyme activity, inhibitor", "setting": "5 µM", "endpoint": "remaining activity", "result": "98.4%"}
{"SMILES": "COc1cc(-c2cc(-c3ccc(N4CCNCC4)cc3)cnc2C)cc(OC)c1OC", "test": "enzyme activity, inhibitor", "setting": "1 µM", "endpoint": "inhibition", "result": "1%"}
{"SMILES": "COc1cc2c(Nc3ccc(Br)cc3F)ncnc2cc1OCC1CCN(C)CC1", "test": "cell-free assay", "setting": "0.5 µM", "endpoint": "remaining signal", "result": "95.5%"}
{"SMILES": "COc1cc(Cl)c(C(=O)N[C@@H](CN[C@H]2CC[C@@H](N)CC2)Cc2ccc(C#N)cc2)cc1-c1ccc(CN[C@H](C)c2ccc(C)cc2)o1", "test": "enzyme activity, inhibitor", "setting": "1 µM", "endpoint": "remaining activity", "result": "101%"}
{"SMILES": "Oc1cccc(-c2nc(N3CCOCC3)c3oc4ncccc4c3n2)c1", "test": "enzyme activity, inhibitor", "setting": "10 µM", "endpoint": "remaining activity", "result": "84%"}
{"SMILES": "CNCc1ccccc1-c1csc([C@H](C)Nc2nc(C)nc3cc(OC)c(OC)cc23)c1", "test": "cell-free assay, competition with immobilised ligand", "setting": "1 µM", "endpoint": "remaining binding", "result": "100%"}
{"SMILES": "COc1cc(Nc2cnc(C#N)c(O[C@H](C)CN(C)C)n2)ncc1-c1cnn(C)c1", "test": "enzyme activity, inhibitor, radiometric", "setting": "1 µM", "endpoint": "remaining activity", "result": "87%"}
{"SMILES": "O=C(Nc1ccc(Oc2ccc(F)cc2)cc1)N1CCc2ncccc2[C@H]1c1ccc(F)cc1", "test": "cell-free assay, competition with immobilised ligand", "setting": "1 µM", "endpoint": "remaining binding", "result": "96%"}
{"SMILES": "CC/C(=N\\NC(=O)NCc1cccc(O)c1)c1ccc(O)c(C)c1O", "test": "enzyme activity, inhibitor", "setting": "0.1 µM", "endpoint": "inhibition", "result": "-2.6%"}
{"SMILES": "CCCS(=O)(=O)Nc1ccc(F)c(C(=O)c2c[nH]c3ncc(-c4ccc(Cl)cc4)cc23)c1F", "test": "enzyme activity, inhibitor", "setting": "1 µM", "endpoint": "inhibition", "result": "< 10%"}
{"SMILES": "CC(C)(C)c1nc2c(s1)c1nc(N)ncc1c1ccc(NS(=O)(=O)c3c(F)cccc3F)c(F)c12", "test": "enzyme activity, inhibitor, radiometric", "setting": "1 µM", "endpoint": "remaining activity", "result": "91%"}
{"SMILES": "CNC(=O)c1ccc(Nc2ncc(C(F)(F)F)c(NCc3nccnc3N(C)S(C)(=O)=O)n2)cc1", "test": "cell-free assay, competition with immobilised ligand", "setting": "0.1 µM", "endpoint": "remaining binding", "result": "91%"}
{"SMILES": "Cn1c2c(c3ccc(Cl)c(Cl)c31)C(C#N)C1(CCN(C(=O)OC(C)(C)C)CC1)NC2=O (racemic)", "test": "thermal stability, DSF", "setting": "10 µM", "endpoint": "ΔTm", "result": "-0.1 °C"}
{"SMILES": "Cc1nccc(COC(=O)N2C[C@@H]3[C@@H](CNC(=O)c4ccc5[nH]nnc5c4)[C@@H]3C2)n1", "test": "cell-free assay, competition with immobilised ligand", "setting": "1 µM", "endpoint": "remaining binding", "result": "98%"}
{"SMILES": "CN1CC(Oc2cnc(C#N)cc2-c2ccn3nc(NC(=O)C4CC4)cc3c2)C1", "test": "enzyme activity, inhibitor", "setting": "1 µM", "endpoint": "inhibition", "result": "-1%"}
{"SMILES": "O=C1NC(=O)c2cc(Nc3ccc(F)cc3)c(Nc3ccc(F)cc3)cc21", "test": "cell-free assay", "setting": "0.5 µM", "endpoint": "remaining signal", "result": "99.4%"}
{"SMILES": "O=C(NS(=O)(=O)c1ccc(NCC2CCOCC2)c([N+](=O)[O-])c1)c1ccc(N2CCN(Cc3ccc(C(F)(F)F)cc3-c3ccc(Cl)cc3)CC2)cc1Oc1cnc2[nH]ccc2c1", "test": "cell-free assay, competition with immobilised ligand", "setting": "1 µM", "endpoint": "remaining binding", "result": "99%"}
{"SMILES": "CC(C)(C)C(=O)c1sc(NC2CCCCC2)nc1N", "test": "enzyme activity, inhibitor", "setting": "10 µM", "endpoint": "remaining activity", "result": "102%"}
{"SMILES": "CCN1CCC2(CC1)NC(=O)c1c(c3ccc(Cl)c(Cl)c3n1C)C2C#N (racemic)", "test": "thermal stability, DSF", "setting": "10 µM", "endpoint": "ΔTm", "result": "0.6 °C"}
{"SMILES": "CNC(=O)Nc1ccc2c(c1)[C@@]1(CC2)OC(=O)N(CC(=O)N(Cc2ccc(F)cc2)[C@@H](C)C(F)(F)F)C1=O", "test": "cell-free assay, competition with immobilised ligand", "setting": "1 µM", "endpoint": "remaining binding", "result": "97%"}
